An excerpt weighted towards active compounds, which were near 2.3% of everything screened.
CHT block: inhibitors of human choline transporter CHT | CHT-expressing cells, membrane potential dye, choline response; stronger effect = lower value | hit rate 0.86% among 310,000 | AID 488975 | Q9GZV3 | B-score at 10 µM;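 active = B-score over 3 SD under the library average, and starting fluorescence ratio not unusually high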;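 also: choline stimulus applied at its EC90 after an EC20 pre-addition; B-score computed on integrated fluorescence ratio after choline addition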
NR2E3 ag-1: activates human photoreceptor nuclear receptor NR2E3; Q9Y5X4; GST-NR2E3/biotin-RetCOR TR-FRET, 1536-well; inhibition of corepressor binding, % at 4.78 µM; hit rate 0.12% among 320,000;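 active = percent inhibition above the cutoff of mean plus 3 SD of all tested compounds, set per screening campaign, cut at about 20% in these data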;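 also: 0% = DMSO wells and 100% = biotin wells as full block of FRET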
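Material: NR2E3–RetCOR corepressor complex | Quantity: 1.35 nM GST-tagged NR2E3 final | Schedule: 5 h at 4 °C | Replication: Singlicate compound wells | Reagent: RetCOR corepressor, biotinylated, 7 nM | Controls: Biotin wells as high control, 0.6% DMSO wells as low control | Signal: TR-FRET, Eu(K)-anti-GST donor, streptavidin-D2 acceptor, ex 340, em 617/671 nm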
NR2E3 ag-2: human photoreceptor-specific nuclear receptor agonism. hit rate 0.35% among 360,000. inhibition of corepressor binding, % at 3.98 µM. Q9Y5X4. CHO-S Gal4-NCOR/VP16-NR2E3 two-hybrid, luciferase;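 active = inhibition above the mean of all tested compounds plus 3 SD, cut at about 70% in these data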;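 also: 0% = DMSO with NR2E3 transfected cells and 100% = cells lacking NR2E3 construct; higher means lower luciferase signal from less NR2E3 corepressor binding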
COUP-TFII inh: blocks human COUP-TFII nuclear receptor. inhibition, % at 8.6 µM. hit rate 0.7% among 370,000. P24468. HEK293T NGFI-A luciferase reporter, luminescence. AID 686940;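 active = inhibition above a per-plate cutoff, mean inhibition of test wells between control levels plus 3 SD, cut at about 38% in these data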;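 also: cells cotransfected with COUP-TFII expression vector driving the NGFI-A reporter; 0% = median of COUP-TF2 test wells and 100% = reporter-only cells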
Target sequence (P24468 whole entry, looked up): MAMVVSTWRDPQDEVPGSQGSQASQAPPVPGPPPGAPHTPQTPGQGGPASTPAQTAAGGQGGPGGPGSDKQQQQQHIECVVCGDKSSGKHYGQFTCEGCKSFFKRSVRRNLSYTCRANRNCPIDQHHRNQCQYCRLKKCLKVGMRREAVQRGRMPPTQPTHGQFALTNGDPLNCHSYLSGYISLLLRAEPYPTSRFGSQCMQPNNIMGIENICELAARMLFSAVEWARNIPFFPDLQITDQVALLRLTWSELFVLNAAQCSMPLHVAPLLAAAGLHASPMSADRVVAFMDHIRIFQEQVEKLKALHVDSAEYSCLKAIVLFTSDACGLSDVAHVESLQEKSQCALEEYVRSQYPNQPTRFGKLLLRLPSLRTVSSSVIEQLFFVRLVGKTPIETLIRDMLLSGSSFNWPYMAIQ
GalR3 antagonist: human GalR3 antagonism | AID 651719 | inhibition, % at 3 µM | HEK293 GalR3-CNG cAMP membrane potential fluorescence; galR3 body fused to GalR1 C-terminus | hit rate 0.44% among 360,000;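 active = inhibition above the screen-wide average plus 3 SD, cut at about 13% in these data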;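 also: forskolin and galanin both at EC90 stimulate the cells; cAMP rise reported by CNG channel membrane potential dye signal; 0% = forskolin plus galanin with DMSO and 100% = forskolin alone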
CHT allo act: allosterically activates the human high affinity choline transporter | Q9GZV3 | CHT-expressing cells, membrane potential dye, choline EC20; stronger effect = higher value; LV-AA mutant CHT in HEK293 cells | B-score at 10 µM | hit rate 0.49% among 310,000 | AID 488977;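 active = initial fluorescence not abnormally high and integrated response B-score, plate-corrected, over 3 SD above library mean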
GalR3 antag conf: GalR3 (human) antagonism, confirmation. HEK293 GalR3 CNG cAMP biosensor, membrane potential fluorescence; galR3 fused to GalR1 carboxy tail; challenged with forskolin and galanin at EC90. shares compounds with GalR3 antagonist. inhibition, % at 3 µM. AID 652245. hit rate 59% among 1,600;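 active = inhibition above the primary screen's cutoff, the mean inhibition of all screened compounds plus 3 SD, cut at about 13% in these data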;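 also: 0% = forskolin plus galanin and 100% = forskolin alone with DMSO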
HEK-CNG parental: acts as nonspecific agonist in parental HEK-CNG cells; HEK293-CNG parental cells, cAMP membrane potential fluorescence; normalised: DMSO wells 0%, forskolin wells 100%; hit rate 10% among 1,600; shares compounds with GalR3 antagonist; activation, % at 3 µM; AID 652268; in the data active = activation above about 1.3%
VP16 Luc counter: counter-screen for COUP-TFII antagonists: inhibitors of VP16; shares compounds with COUP-TFII inh; HEK293 Gal4-VP16 luciferase reporter, luminescence; inhibition, % at 8.5 µM; hit rate 25% among 2,500; AID 687007; in the data active = inhibition above about 13%
COUP-TFII conf: confirmation of human COUP-TFII (NR2F2) inhibitors | shares compounds with COUP-TFII inh | HEK293 NGFI-A luciferase reporter, luminescence | inhibition, % at 8.5 µM | hit rate 45% among 2,500 | AID 687008;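 active = mean inhibition over three repeats above a set limit taken from the earlier primary screen, cut at about 38% in these data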;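 also: 100% = cells given the luciferase reporter alone without the COUP-TF2 vector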
* = called active by the depositor; i = inactive; / = no result given.

SMILES	CHT block	NR2E3 ag-1	NR2E3 ag-2	COUP-TFII inh	GalR3 antagonist	CHT allo act	GalR3 antag conf	HEK-CNG parental	VP16 Luc counter	COUP-TFII conf
CSc1ccc(CN2CCN(C(=O)c3ccc([N+](=O)[O-])cc3)CC2)cc1	i	0.4	-23.7	70.5*	101.8*	i	106.4*	-0.3	-2.4	43.6*
COc1ccc(/C=N/OCC(=O)NC(c2ccccc2)c2ccccc2)cc1OC	i	0.0	21.4	61.2*	89.3*	i	100.2*	0.1	-5.6	62.3*
CN(C)S(=O)(=O)c1cccc(C(=O)N/N=C\c2ccccc2)c1	/	/	/	-39.0	/	/	/	/	/	/
CC1CCCN(S(=O)(=O)c2cc(C(=O)NCCc3ccc(S(N)(=O)=O)cc3)ccc2Cl)C1 (stereo not given)	/	/	7.3	63.9*	75.4*	/	15.2*	-0.8	7.4	39.0*
O=[N+]([O-])c1ccccc1/C=C/C=Nn1c(-c2ccc(F)cc2)n[nH]c1=S	/	/	/	13.1	/	/	/	/	/	/
Cc1nn(Cc2ccc(Cl)c(Cl)c2)c(C)c1NC(=O)c1cc(-c2ccc3c(c2)OCO3)on1	i	-1.9	6.2	-1.9	0.7	i	/	/	/	/
CCN(CC)S(=O)(=O)c1ccc(NC(=O)c2ccc(N(C)S(C)(=O)=O)cc2)cc1	i	-5.6	-17.7	68.0*	103.4*	i	103.9*	-0.2	3.4	52.6*
CCOC(=O)[C@@]12CCCC=C1N(CCc1ccc(Cl)cc1)C(=O)[C@H]2CC(=O)NCc1cccc(C(F)(F)F)c1	/	/	/	6.0	/	/	/	/	/	/
CCCCCCCn1c2c(c(=N)c3c1CCC3)CCCC2	/	/	9.1	78.6*	31.3*	/	43.7*	6.0*	16.7*	81.9*
COCCNc1nc(NCc2ccc(C)cc2C)c2sccc2n1	/	/	4.7	-3.1	-8.6	/	/	/	/	/
Cc1oc(-c2ccc(Cl)cc2)nc1CN1CCCC(C(=O)N2CCN(C(=O)c3ccco3)CC2)C1 (stereo not given)	i	-1.2	8.6	73.8*	83.7*	i	100.9*	1.2	13.5*	62.8*
Cc1ccc(-n2c(C)nc3c(cnn3-c3ccc(C)c(C)c3)c2=O)cc1C	i	4.2	-36.8	-1.0	-0.8	i	/	/	/	/
O=C1CSc2ccc(C(=O)N3CCCC(C(=O)N4CCCN(Cc5ccccc5)CC4)C3)cc2N1 (stereo not given)	/	/	/	0.1	/	/	/	/	/	/
CCN1/C(=C/c2ccc3cc(C)cc(C)c3[n+]2CC)Sc2cc(C)ccc21	/	/	90.5*	65.8*	48.5*	/	57.7*	9.7*	23.0*	69.0*
COc1ccc(CCNC(=O)c2ccc(Cl)c(S(=O)(=O)N3CCCCCC3)c2)cc1	/	0.5	41.7	62.9*	88.0*	/	98.6*	0.0	4.7	41.4*
COc1ccc(CCC(=O)Nc2ccc(Cl)c(S(=O)(=O)N3CCCC3)c2)cc1	i	0.0	2.0	59.2*	66.5*	i	111.9*	-0.5	-1.5	37.7*
CCN(CC)S(=O)(=O)c1ccc(C(=O)Nc2ccc(Cc3ccncc3)cc2)cc1	i	0.3	46.9	51.2*	33.5*	i	75.9*	-0.4	9.0	56.1*
